According to ChEMBL document CHEMBL1131050, “Benzoxazole derivatives as novel 5-HT3 receptor partial agonists in the gut” (J Med Chem, 1998):

What was measured:
[1] = test system: 5-HT3 receptor (Cavia porcellus); test: Potency of partial agonist action given by concentration producing 50% of individual maximal contraction of isolated guinea pig ileum
[2] = biological target: T1, Serotonin 3 (5-HT3) receptor (Rattus norvegicus, UniProt P35563+Q9JJ16); test: Binding affinity for 5-hydroxytryptamine 3 receptor in rat cerebral cortex, determined by displacement of [3H]GR-65630; assay type: tissue-based
T1 sequence (P35563 whole entry): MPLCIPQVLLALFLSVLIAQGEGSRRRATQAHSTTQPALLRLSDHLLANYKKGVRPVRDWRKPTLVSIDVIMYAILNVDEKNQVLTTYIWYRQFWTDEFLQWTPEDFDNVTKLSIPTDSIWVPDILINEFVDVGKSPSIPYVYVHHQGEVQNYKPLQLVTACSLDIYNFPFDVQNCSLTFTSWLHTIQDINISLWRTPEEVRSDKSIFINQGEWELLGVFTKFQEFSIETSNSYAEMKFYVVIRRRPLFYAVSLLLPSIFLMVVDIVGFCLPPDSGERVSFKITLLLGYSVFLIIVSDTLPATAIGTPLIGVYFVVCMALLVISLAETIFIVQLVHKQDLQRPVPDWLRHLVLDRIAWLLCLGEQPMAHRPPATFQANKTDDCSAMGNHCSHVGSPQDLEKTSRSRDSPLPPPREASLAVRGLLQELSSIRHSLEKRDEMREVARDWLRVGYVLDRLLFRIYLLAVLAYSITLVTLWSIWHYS
T1 sequence (Q9JJ16 whole entry): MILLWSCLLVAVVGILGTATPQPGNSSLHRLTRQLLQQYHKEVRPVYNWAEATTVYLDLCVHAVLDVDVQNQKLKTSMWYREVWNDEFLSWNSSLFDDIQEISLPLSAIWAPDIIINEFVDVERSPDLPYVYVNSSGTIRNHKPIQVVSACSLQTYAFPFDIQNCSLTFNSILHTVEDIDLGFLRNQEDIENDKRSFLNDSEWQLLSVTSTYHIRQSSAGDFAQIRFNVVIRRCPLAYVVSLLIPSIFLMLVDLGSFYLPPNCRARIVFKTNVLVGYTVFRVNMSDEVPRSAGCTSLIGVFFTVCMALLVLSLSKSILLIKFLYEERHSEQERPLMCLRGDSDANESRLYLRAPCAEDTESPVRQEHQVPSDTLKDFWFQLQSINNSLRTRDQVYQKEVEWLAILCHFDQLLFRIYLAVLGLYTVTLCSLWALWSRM
Summary of the method: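 Membranes from cortex of male Wistar rats (250–300 g); 0.04 mg membrane incubated with 0.2 nM […], 60 min, 22 °C; filtration, three washes, filter counting. Nonspecific binding defined with 1 mM ICS205-930. Six replicates per dose; displacement curves fitted by nonlinear regression to give IC50, converted to Ki by Cheng–Prusoff.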

[3] = test system: 5-HT3 receptor (Cavia porcellus); test: Maximal partial agonist activity at 5-hydroxytryptamine 3 receptor of isolated guinea pig ileum as ratio to 5-HT response
Mus musculus [4] = test: Transition time (time required to evacuate the glass bead) in the distal colon in mice at dose 1 mg/kg; assay type: functional
Summary of the method: (§1)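 Male mice fasted 4 h. Compound given sc 20 min before a 3 mm glass bead was inserted 3 cm into the distal colon; time to expel the bead was recorded. 8 animals per group, mean ± SEM. Compared with control by ANOVA followed by Steel's multiple range test, p < 0.05.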

Mus musculus [5] = test: Transition time (time required to evacuate the glass bead) in the distal colon in mice at dose 0.3 mg/kg; assay type: functional
Summary of the method: as §1

Mus musculus [6] = test: Transition time (time required to evacuate the glass bead) in the distal colon in mice at dose 3 mg/kg; assay type: functional
Summary of the method: as §1

Rattus norvegicus = species: Rattus norvegicus; test: Inhibitory dose against 5-HT-Evoked Bezold-Jarisch (B-J) reflex in rats; assay type: functional; conditions: read-out: ID50 (the source's name)
[7] = biological target: GABA-A receptor; anion channel (Homo sapiens) (UniProt P14867+P47870+P18507+P28472+P48169+Q99928+Q9UN88+P34903+O00591+O14764+Q8N1C3+P18505+P78334+P47869+P31644+Q16445); test: Inhibition of [3H]flunitrazepam binding to GABA-A central benzodiazepine receptor at 10e-5 M; assay type: protein-complex assay
[8] = biological target: T2, 5-hydroxytryptamine receptor 1A (Mus musculus) (UniProt Q64264); test: Inhibitory activity against 5-hydroxytryptamine 1A receptor using [3H]8-OH-DPAT as radioligand at 10e-5 M concentration
T2 sequence (whole entry): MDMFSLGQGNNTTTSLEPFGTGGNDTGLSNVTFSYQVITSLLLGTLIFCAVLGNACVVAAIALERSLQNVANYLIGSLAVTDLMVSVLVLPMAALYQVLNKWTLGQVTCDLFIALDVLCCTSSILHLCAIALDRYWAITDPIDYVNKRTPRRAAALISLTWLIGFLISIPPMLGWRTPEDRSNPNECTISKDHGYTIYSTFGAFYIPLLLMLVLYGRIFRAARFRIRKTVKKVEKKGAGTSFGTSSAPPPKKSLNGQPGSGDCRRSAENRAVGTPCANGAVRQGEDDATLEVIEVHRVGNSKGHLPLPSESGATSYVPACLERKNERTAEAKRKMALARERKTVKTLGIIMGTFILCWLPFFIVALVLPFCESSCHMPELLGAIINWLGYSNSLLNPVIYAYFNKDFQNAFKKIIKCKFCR

Mus musculus [9] = test: Inhibitory activity against 5-HT evoked diarrhea in mice, sc; assay type: functional; conditions: read-out: ID50 (the source's name)
[10] = biological target: D(1A) dopamine receptor (Mus musculus) (UniProt Q61616); test: Inhibitory activity against Dopamine receptor D1 using [3H]SCH-23390 as radioligand at 10e-5 M concentration at 10e-5 M concentration
[11] = test system: Alpha-2 adrenergic receptor (Rattus norvegicus); test: Inhibitory activity against Alpha-2 adrenergic receptor using [3H]rauwolscine as radioligand at 10e-5 M concentration
[12] = biological target: T3, 5-hydroxytryptamine receptor 1F (Rattus norvegicus) (UniProt P30940); test: Inhibitory activity against 5-hydroxytryptamine 1 receptor using [3H]5-HT as radioligand at 10e-5 M concentration
T3 sequence (whole entry): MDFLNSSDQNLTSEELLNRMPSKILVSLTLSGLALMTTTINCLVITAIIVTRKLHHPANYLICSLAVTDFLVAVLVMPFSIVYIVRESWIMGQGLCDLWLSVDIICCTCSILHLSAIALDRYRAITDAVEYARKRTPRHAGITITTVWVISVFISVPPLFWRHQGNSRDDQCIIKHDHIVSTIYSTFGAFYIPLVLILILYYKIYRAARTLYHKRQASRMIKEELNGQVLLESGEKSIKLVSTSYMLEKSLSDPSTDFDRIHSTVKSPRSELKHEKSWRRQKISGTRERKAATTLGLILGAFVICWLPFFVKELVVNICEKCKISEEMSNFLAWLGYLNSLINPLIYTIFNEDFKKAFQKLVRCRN

[13] = test system: Alpha-1 adrenergic receptor (Rattus norvegicus); test: Inhibitory activity against Alpha-1 adrenergic receptor using [3H]prazosin as radioligand at 10e-5 M concentration
[14] = biological target: 5-hydroxytryptamine receptor 2A (Bos taurus) (UniProt Q75Z89); test: Inhibitory activity against 5-hydroxytryptamine 2 receptor using [3H]-ketanserin as radioligand at 10e-5 M concentration
Mus musculus [15] = test: Transition time (time required to evacuate the glass bead) in the distal colon in mice at dose 30 mg/kg; assay type: functional
Summary of the method: as §1

[16] = biological target: Beta-2 adrenergic receptor (Canis lupus familiaris) (UniProt P54833); test: Inhibitory activity against non-selective beta adrenergic receptor using [3H]DHA as radioligand at 10e-5 M concentration
[17] = biological target: T1, Serotonin 3 (5-HT3) receptor; test: Binding affinity for 5-hydroxytryptamine 3 receptor was determined by measuring displacement of [3H]GR-65630 from rat brain cortices
[18] = biological target: D(2) dopamine receptor (Homo sapiens) (UniProt P14416); test: Inhibitory activity against Dopamine receptor D2 using [3H]-spiperone as radioligand at 10e-5 M concentration
Sequence of D(2) dopamine receptor (Homo sapiens) (P14416 whole entry): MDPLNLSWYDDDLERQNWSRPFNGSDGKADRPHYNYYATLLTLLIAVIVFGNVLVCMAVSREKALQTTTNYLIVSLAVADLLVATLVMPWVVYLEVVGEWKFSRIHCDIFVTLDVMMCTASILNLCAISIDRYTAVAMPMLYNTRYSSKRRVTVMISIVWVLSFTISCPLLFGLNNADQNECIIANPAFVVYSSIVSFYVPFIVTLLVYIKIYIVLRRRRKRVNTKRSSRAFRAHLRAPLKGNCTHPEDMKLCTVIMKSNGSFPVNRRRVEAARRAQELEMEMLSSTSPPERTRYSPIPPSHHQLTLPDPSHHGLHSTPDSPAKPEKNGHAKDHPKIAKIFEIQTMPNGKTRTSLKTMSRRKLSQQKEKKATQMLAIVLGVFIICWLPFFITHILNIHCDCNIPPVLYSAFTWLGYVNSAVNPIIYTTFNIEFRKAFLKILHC

Sequence of Beta-2 adrenergic receptor (Canis lupus familiaris) (P54833 whole entry, looked up): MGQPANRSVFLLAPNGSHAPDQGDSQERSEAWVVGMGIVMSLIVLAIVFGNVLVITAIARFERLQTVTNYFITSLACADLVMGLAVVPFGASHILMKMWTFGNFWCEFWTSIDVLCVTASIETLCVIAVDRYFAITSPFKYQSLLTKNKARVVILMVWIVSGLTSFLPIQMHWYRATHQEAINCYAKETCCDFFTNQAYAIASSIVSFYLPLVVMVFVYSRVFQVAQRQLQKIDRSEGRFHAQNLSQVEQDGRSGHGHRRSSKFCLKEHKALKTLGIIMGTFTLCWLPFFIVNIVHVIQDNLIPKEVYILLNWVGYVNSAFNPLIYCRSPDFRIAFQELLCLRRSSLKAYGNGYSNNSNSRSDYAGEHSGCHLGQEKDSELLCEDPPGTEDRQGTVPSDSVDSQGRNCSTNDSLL
Sequence of 5-hydroxytryptamine receptor 2A (Bos taurus) (Q75Z89 whole entry): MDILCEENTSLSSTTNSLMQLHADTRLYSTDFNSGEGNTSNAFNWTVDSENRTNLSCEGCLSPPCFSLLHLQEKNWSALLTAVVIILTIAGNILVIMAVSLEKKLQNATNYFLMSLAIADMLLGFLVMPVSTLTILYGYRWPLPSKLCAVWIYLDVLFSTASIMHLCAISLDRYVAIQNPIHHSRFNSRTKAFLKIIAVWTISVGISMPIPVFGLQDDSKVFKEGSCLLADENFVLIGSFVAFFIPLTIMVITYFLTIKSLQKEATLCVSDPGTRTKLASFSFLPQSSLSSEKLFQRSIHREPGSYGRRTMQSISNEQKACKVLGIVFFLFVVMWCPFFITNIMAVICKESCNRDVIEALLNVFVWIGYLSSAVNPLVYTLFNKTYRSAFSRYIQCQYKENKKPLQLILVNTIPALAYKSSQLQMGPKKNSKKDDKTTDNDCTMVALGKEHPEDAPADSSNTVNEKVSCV
Sequence of D(1A) dopamine receptor (Mus musculus) (Q61616 whole entry): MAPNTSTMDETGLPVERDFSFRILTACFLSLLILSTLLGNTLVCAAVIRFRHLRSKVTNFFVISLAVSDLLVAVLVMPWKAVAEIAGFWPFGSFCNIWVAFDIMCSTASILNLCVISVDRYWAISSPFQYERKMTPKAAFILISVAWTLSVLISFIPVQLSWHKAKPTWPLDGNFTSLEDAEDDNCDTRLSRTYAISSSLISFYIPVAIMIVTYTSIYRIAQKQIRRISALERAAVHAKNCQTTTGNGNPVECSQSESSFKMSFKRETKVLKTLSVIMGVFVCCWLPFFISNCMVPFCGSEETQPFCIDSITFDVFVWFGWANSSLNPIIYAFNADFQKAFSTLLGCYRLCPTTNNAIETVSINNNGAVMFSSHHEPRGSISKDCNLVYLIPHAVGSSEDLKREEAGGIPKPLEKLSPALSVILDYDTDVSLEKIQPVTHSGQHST

| SMILES | pD2 [1] | inhibition at 10^-7 M [2] [%] | IA [3] | further results |
| --- | --- | --- | --- | --- |
| Cc1cccc2oc(N3CCN(C)CC3)nc12 | < 5 | 25 | – | – |
| Cc1ccc2oc(N3CCN(C)CC3)nc2c1 | 6 | 83 | 0.72 | – |
| Cc1cccc2nc(N3CCN(C)CC3)oc12 | 5.46 | 77 | 0.58 | – |
| Cc1c(Cl)cc2nc(N3CCN(C)CC3)oc2c1Cl | 6.64 | 96 | 0.1 | – |
| Cc1cc(Cl)cc2nc(N3CCN(C)CC3)oc12 | 6.7 | 85 | 0.24 | – |
| c1ccc2oc(N3CCCCC3)nc2c1 | < 5 | – | – | – |
| CN1CCN(c2nc3cc(C(F)(F)F)ccc3o2)CC1 | < 5 | 22 | – | – |
| c1ccc2oc(N3CCNCC3)nc2c1 | – | 83 | – | – |
| CN1CCN(c2nc3ccccc3o2)CC1 | 5.01 | 55 | 0.62 | – |
| CN1CCN(c2nc3cc(F)ccc3o2)CC1 | 5.57 | 91 | 0.64 | – |
| CN1C2CCCC1CC(NC(=O)c1nn(C)c3ccccc13)C2 (stereo not given) [GRANISETRON] | – | – | – | Time (Mus musculus [4]): 614 s; Time (Mus musculus [5]): 373 s; Time (Mus musculus [6]): 827 s |
| CN1CCCN(c2nc3cc(Cl)ccc3o2)CC1 | 7 | 87 | 0.31 | – |
| CN1CCN(c2nc3cc(Br)ccc3o2)CC1 | 6.21 | 92 | 0.48 | – |
| Cc1c(Cl)cc2nc(N3CCN(C)CC3)oc2c1C | 6.67 | 101 | 0.14 | – |
| c1ccc2oc(C3CCNCC3)nc2c1 | 5.59 | 39 | 0.31 | – |
| Cc1cc(C)c2oc(N3CCN(C)CC3)nc2c1 | 6.32 | 94 | 0.62 | – |
| Cc1cc(Cl)cc2nc(N3CCCN(C)CC3)oc12 | 7.76 | 98 | 0.12 | ED50 (Rattus norvegicus): 0.0876 mg/kg; inhibition [7]: 12%; inhibition [8]: -3%; ED50 (Mus musculus [9]): 0.3 mg/kg; inhibition [10]: 18%; inhibition [11]: 33%; inhibition [12]: 14%; inhibition [13]: 22%; inhibition [14]: 23%; Time (Mus musculus [15]): 328.8 s; inhibition [16]: 24%; Ki [17]: 1.1 nM; Time (Mus musculus [5]): 262.6 s; inhibition [18]: 5%; Time (Mus musculus [6]): 357.2 s |
| CN1CCCN(c2nc3ccccc3o2)CC1 | 6.03 | 86 | 0.54 | – |
| Cc1cc2nc(N3CCN(C)CC3)oc2cc1C | 6.16 | 32 | 0.66 | – |
| Cc1ccc2nc(N3CCN(C)CC3)oc2c1 | 5.15 | 74 | 0.85 | – |
| CN1CCN(c2nc3cc(Cl)cc(Cl)c3o2)CC1 | 6.51 | 62 | 0.14 | – |
| Cc1cc2oc(N3CCN(C)CC3)nc2cc1Cl | 6.28 | 95 | 0.28 | – |
| CN1CCN(c2nc3cc(Cl)ccc3o2)CC1 | 6.07 | 94 | 0.5 | – |
| CCc1ccc2oc(N3CCN(C)CC3)nc2c1 | < 5 | 11 | – | – |
